This note sets out measurements from ChEMBL document CHEMBL1177799 (Bioorg Med Chem Lett, 2010).

For test [1], the target named is T1, Adenosine receptor A2b (Homo sapiens, UniProt P29275).
T1 sequence (P29275 whole entry): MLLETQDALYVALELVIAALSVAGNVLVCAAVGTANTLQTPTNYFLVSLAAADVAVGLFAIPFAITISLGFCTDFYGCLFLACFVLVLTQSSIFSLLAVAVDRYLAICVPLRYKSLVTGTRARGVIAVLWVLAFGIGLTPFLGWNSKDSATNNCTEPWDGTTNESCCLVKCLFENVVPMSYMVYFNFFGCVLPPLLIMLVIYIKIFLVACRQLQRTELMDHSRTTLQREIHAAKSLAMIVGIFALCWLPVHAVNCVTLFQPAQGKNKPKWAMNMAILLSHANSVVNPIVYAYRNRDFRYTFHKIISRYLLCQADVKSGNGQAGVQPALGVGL
Nature of the test: Displacement of [3H]ZM241385 from human adenosine A2B receptor expressed in CHO cells after 1 hr by scintillation counting. It counts as cell-based. An outline of the steps:
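Whole CHO cells expressing human A2B receptor, harvested mechanically from 80% confluent flasks, frozen, then resuspended in assay buffer on assay day. Competition against [3H]ZM241385 (30 nM final), 1 h at room temperature with shaking. Harvest on 0.5% polyethyleneimine-treated filter plates, air-dried, scintillation counting.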
For orientation: In a radioligand displacement assay an active substance lowers the binding of a labelled ligand.

The target of test [2] is T2, Adenosine receptor A1 (Homo sapiens, UniProt P30542).
T2 sequence (P30542 whole entry): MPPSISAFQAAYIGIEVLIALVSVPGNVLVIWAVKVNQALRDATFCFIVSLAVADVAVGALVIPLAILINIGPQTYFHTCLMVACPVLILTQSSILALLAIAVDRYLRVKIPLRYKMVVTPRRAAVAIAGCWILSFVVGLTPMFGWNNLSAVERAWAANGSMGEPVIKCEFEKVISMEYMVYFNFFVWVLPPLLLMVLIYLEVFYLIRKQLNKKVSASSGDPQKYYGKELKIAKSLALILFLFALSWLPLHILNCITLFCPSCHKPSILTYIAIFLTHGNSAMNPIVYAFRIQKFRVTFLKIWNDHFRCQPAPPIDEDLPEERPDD
Nature of the test: Displacement of [3H]-DPCPX from human adenosine A1 receptor expressed in CHO-K1 cells after 1 hr by scintillation counting. It counts as cell-based. An outline of the steps:
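Commercial human A1 membranes (10 µg/well) in HEPES 50 mM, NaCl 100 mM, MgCl2 1 mM buffer; competition against [3H]-DPCPX (4.8 nM final), 1 h at room temperature with orbital shaking. Filtration harvest on polyethyleneimine-treated (0.5%) glass-fibre plates, air-dried, scintillation counting.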

Test [3] has as its target Adenosine receptor A2a (Homo sapiens, UniProt P29274). Nature of the test: Displacement of [3H]-ZM241385 from human adenosine A2A receptor expressed in CHO-K1 cells after 1 hr by scintillation counting. It counts as cell-based.
Test [4] addresses T1, Adenosine receptor A2b. Description: Antagonist activity at human adenosine A2B receptor expressed in CHO cells assessed as inhibition of adenosine-induced cAMP production. The test is classed as functional, cell-based. An outline of the steps:
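CHO cells stably transfected with human A2B receptor, grown overnight as monolayer (7500 cells/well), washed with Krebs buffer, then exposed to compounds in Krebs buffer (final DMSO 1.1%) for 20–25 min. Wells emptied, cells lysed and cAMP measured with an enzyme-fragment complementation cAMP kit for adherent cells.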

The Ki is the equilibrium dissociation constant of an inhibitor or competing ligand from its target. High values mean lower affinity, low ones higher affinity. In general, IC50 refers to the concentration needed to halve the response being measured.

Chain of Adenosine receptor A2a (P29274 whole entry): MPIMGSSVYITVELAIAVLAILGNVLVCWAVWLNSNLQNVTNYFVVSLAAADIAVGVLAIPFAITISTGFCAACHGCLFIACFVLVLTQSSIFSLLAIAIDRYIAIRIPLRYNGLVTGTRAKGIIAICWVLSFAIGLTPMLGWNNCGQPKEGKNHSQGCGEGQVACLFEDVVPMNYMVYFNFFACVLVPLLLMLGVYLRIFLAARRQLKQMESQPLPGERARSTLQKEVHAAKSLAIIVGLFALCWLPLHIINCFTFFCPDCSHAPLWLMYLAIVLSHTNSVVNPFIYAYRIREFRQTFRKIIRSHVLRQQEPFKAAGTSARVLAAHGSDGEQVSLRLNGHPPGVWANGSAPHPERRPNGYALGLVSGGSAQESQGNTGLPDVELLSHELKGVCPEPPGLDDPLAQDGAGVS

`CCN(C(C)=O)c1ccc(OC)c2nc(NC(=O)c3ccc(CN(C)S(C)(=O)=O)cc3)sc12`: the values for the inhibitory constant (Ki) in test [1], in test [2] and in test [3] were 4 nM, 410 nM and 71 nM, respectively. The IC50 in test [4] stood at 19 nM.
For `CCN(C(C)=O)c1ccc(OC)c2nc(NC(=O)c3ccc(C(=O)NC)cc3)sc12`, the inhibition constant (Ki) in test [2] is 185 nM; in test [3] it was 84 nM. The IC50 in test [4] was determined as 21 nM.
`CCN(C(C)=O)c1ccc(OC)c2nc(NC(=O)c3ccc(C(=O)N4CCN(C)CC4)cc3)sc12`: the Ki stood at 18 nM in test [1], 120 nM in test [2] and 89 nM in test [3]. In addition, the half-inhibitory concentration (IC50) in test [4] was 38 nM.
For `CCN(C(C)=O)c1ccc(OC)c2nc(NC(=O)c3ccc(CN4CCCC4=O)cc3)sc12`, in that order: 14 nM, 400 nM, 27 nM and 28 nM.
For the compound `CCN(C(C)=O)c1ccc(OC)c2nc(NC(=O)c3cnn(C)c3)sc12`, the Ki is 19 nM in test [1] and 41 nM in test [3]. The IC50 in test [4] came out at 29 nM.
`CNC(=O)CN(C(C)=O)c1ccc(OC)c2nc(NC(=O)c3ccc(F)cc3)sc12`: the Ki in test [2] came out at 790 nM; in test [3], 330 nM. The concentration for half-maximal inhibition (IC50) in test [4] was found to be 350 nM.
Turning to `CCN(C(C)=O)c1ccc(OC)c2nc(NC(=O)c3ccc(C(=O)OC)cc3)sc12`, the inhibition constant (Ki) in test [1] came out at 15 nM; in test [2], 185 nM; in test [3], 170 nM. Moreover, in test [4], the IC50 was found to be 35 nM.
As for `COc1ccc(NC(C)=O)c2sc(NC(=O)c3ccc(F)cc3)nc12`, the Ki in test [1] stood at 130 nM; in test [2], 1600 nM; in test [3], 250 nM. For the same compound, in test [4], the IC50 was determined as 350 nM.
For the compound `COc1ccc(N(CCO)C(C)=O)c2sc(NC(=O)c3ccc(F)cc3)nc12`, the values for the Ki in test [2] and in test [3] were 450 nM and 98 nM, respectively. Also, the half-inhibitory concentration (IC50) in test [4] worked out at 77 nM.
For the compound `CCN(C(C)=O)c1ccc(OC)c2nc(NC(=O)c3ccc(-n4cnnn4)cc3)sc12`, the Ki stood at 23 nM in test [1], 130 nM in test [2] and 80 nM in test [3]. Besides, the concentration for half-maximal inhibition (IC50) in test [4] turned out to be 28 nM.
For the compound `CCN(C(C)=O)c1ccc(OC)c2nc(NC(=O)c3ccc(-n4ccnc4)cc3)sc12`, the Ki in test [1] amounted to 8 nM; in test [2], 150 nM; in test [3] it was 77 nM. Also, the IC50 in test [4] was 19 nM.
`CCN(C(C)=O)c1ccc(OC)c2nc(NC(=O)c3cc[nH]c3)sc12`: the Ki was 35 nM in test [2] and 18 nM in test [3]. Further, the concentration for half-maximal inhibition (IC50) in test [4] is 7 nM.
As for `CCN(C(C)=O)c1ccc(OC)c2nc(NC(=O)c3cn[nH]c3)sc12`, the IC50 in test [4] was 21 nM.
Consider `CCN(C(C)=O)c1ccc(OC)c2nc(NC(=O)c3ccc(C(=O)N(C)CCOC)cc3)sc12`, for which the inhibition constant Ki turned out to be 13 nM in test [1], 180 nM in test [2] and 26 nM in test [3]. Moreover, the IC50 in test [4] was 13 nM.
As for `CCN(C(C)=O)c1ccc(OC)c2nc(NC(=O)c3ccc(NS(C)(=O)=O)cc3)sc12`, the inhibition constant (Ki) in test [1] turned out to be 22 nM; in test [2], 110 nM; in test [3], 46 nM. Moreover, the IC50 in test [4] is 37 nM.
Consider `CCN(C(C)=O)c1ccc(Cl)c2nc(NC(=O)c3ccc(F)cc3)sc12`, for which the Ki in test [2] came out at 30 nM; in test [3] it was 15 nM. The IC50 in test [4] was 23 nM.
On to `COc1ccc(N(CC(F)(F)F)C(C)=O)c2sc(NC(=O)c3ccc(F)cc3)nc12`, for which the figures for the Ki in test [2] and in test [3] were 42 nM and 35 nM, respectively. Besides, the concentration for half-maximal inhibition (IC50) in test [4] is 40 nM.
Regarding `CCN(C(C)=O)c1ccc(OC)c2nc(NC(=O)c3cnn(Cc4cccc(C(F)(F)F)c4)c3)sc12`, the Ki was 4 nM in test [1], 6 nM in test [2] and 3 nM in test [3]. Besides, the 50% inhibitory concentration (IC50) in test [4] was 6 nM.
Turning to `CCN(C(C)=O)c1ccc(OC)c2nc(NC(=O)c3ccc(S(C)(=O)=O)cc3)sc12`, the Ki in test [1] is 19 nM; in test [2], 390 nM; in test [3], 92 nM. Further, in test [4], the IC50 is 36 nM.
With `COc1ccc(N(C(C)=O)C(C)C)c2sc(NC(=O)c3ccc(F)cc3)nc12`, in test [4], the IC50 was determined as 19 nM.
As to `COc1ccc(N(CC(=O)N(C)C)C(C)=O)c2sc(NC(=O)c3ccc(F)cc3)nc12`, the Ki was 1600 nM in test [2] and 480 nM in test [3]. The half-inhibitory concentration (IC50) in test [4] came out at 600 nM.
Consider `CCN(C(C)=O)c1ccc(OC)c2nc(NC(=O)c3cnn(Cc4cccc(F)c4)c3)sc12`, for which the inhibitory constant (Ki) in test [1] was 6 nM; in test [2], 9 nM; in test [3], 3 nM. Also, the IC50 in test [4] was found to be 12 nM.
On to `CCN(C(C)=O)c1ccc(OC)c2nc(NC(=O)c3ccc(C(=O)N4CCOCC4)cc3)sc12`, for which the Ki was determined as 7 nM in test [1], 160 nM in test [2] and 76 nM in test [3]. Also, the half-maximal inhibitory concentration (IC50) in test [4] was determined as 21 nM.
For the compound `COc1ccc(N(C(C)=O)C(F)F)c2sc(NC(=O)c3ccc(F)cc3)nc12`, the inhibition constant Ki in test [2] was 30 nM; in test [3], 61 nM. Also, in test [4], the 50% inhibitory concentration (IC50) worked out at 230 nM.
For `COCCN(C(C)=O)c1ccc(OC)c2nc(NC(=O)c3ccc(F)cc3)sc12`, the Ki in test [2] came out at 110 nM; in test [3], 38 nM. For the same compound, in test [4], the IC50 turned out to be 33 nM.
For the compound `COc1ccc(N(CCCO)C(C)=O)c2sc(NC(=O)c3ccc(F)cc3)nc12`, the inhibitory constant (Ki) in test [2] is 100 nM; in test [3], 29 nM. The IC50 in test [4] was 42 nM.
Take `CCN(C(C)=O)c1ccc(OC)c2nc(NC(=O)c3ccc(C#N)cc3)sc12`: the inhibition constant (Ki) amounted to 10 nM in test [1], 71 nM in test [2] and 50 nM in test [3]. For the same compound, the IC50 in test [4] came out at 28 nM.
Turning to `CCN(C(C)=O)c1ccc(OC)c2nc(NC(=O)c3ccc(C(=O)N4CCCC4)cc3)sc12`, the values for the Ki in test [2] and in test [3] were 50 nM and 68 nM, respectively. For the same compound, the 50% inhibitory concentration (IC50) in test [4] was determined as 16 nM.
On to `COc1ccc(N(C)C(C)=O)c2sc(NC(=O)c3ccc(F)cc3)nc12`, for which the Ki in test [1] is 22 nM; in test [2], 66 nM; in test [3], 39 nM. For the same compound, in test [4], the IC50 was 15 nM.
For `COc1ccc(N(CC(=O)O)C(C)=O)c2sc(NC(=O)c3ccc(F)cc3)nc12`, the Ki is 2600 nM in test [2] and 2200 nM in test [3]. The IC50 in test [4] came to 6000 nM.
For `CCN(C(C)=O)c1ccc(OC)c2nc(NC(=O)c3ccc(F)cc3)sc12`, the figures for the inhibitory constant (Ki) in test [1], in test [2] and in test [3] were 13 nM, 66 nM and 22 nM, respectively. Moreover, in test [4], the IC50 worked out at 12 nM.
For `CCN(C(C)=O)c1ccc(OC)c2nc(NC(=O)c3ccc(-n4cccn4)cc3)sc12`, the Ki in test [1] stood at 18 nM; in test [2], 78 nM; in test [3] it was 66 nM. The concentration for half-maximal inhibition (IC50) in test [4] came out at 21 nM.
For the compound `COc1ccc(N(CC(C)C)C(C)=O)c2sc(NC(=O)c3ccc(F)cc3)nc12`, the inhibition constant Ki in test [2] amounted to 37 nM; in test [3] it was 3 nM. Also, the 50% inhibitory concentration (IC50) in test [4] came to 23 nM.
As for `COc1ccc(N(CC(N)=O)C(C)=O)c2sc(NC(=O)c3ccc(F)cc3)nc12`, the values for the Ki in test [2] and in test [3] were 560 nM and 160 nM, respectively. For the same compound, the concentration for half-maximal inhibition (IC50) in test [4] stood at 60 nM.
In the case of `CCN(C(C)=O)c1ccc(OC)c2nc(NC(=O)c3ccc(C(=O)N4CCCCC4)cc3)sc12`, the figures for the Ki in test [1], in test [2] and in test [3] were 4 nM, 300 nM and 100 nM, respectively. Also, the half-maximal inhibitory concentration (IC50) in test [4] worked out at 16 nM.
Turning to `COC(=O)CN(C(C)=O)c1ccc(OC)c2nc(NC(=O)c3ccc(F)cc3)sc12`, the values for the Ki in test [2] and in test [3] were 23 nM and 5 nM, respectively. In addition, the half-inhibitory concentration (IC50) in test [4] was determined as 8 nM.
